# Columns and labels:
# [1] = tested on: MT4; assay: Cytotoxicity against MT4 cells; format: functional; settings: Homo sapiens
# Method in brief: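 Exponentially growing MT-4 cells were resuspended at 5 × 10⁵ cells/mL in RPMI 1640 with 20% FBS and 20% IL-2. They were infected with HIV-1 IIIB (100 × TCID₅₀ per well) for 1 h at 37 °C, with mock-infected cells run in parallel. The suspension was diluted 6-fold onto serially diluted compound and incubated for 5 days at 37 °C in 5% CO₂. MTS staining was read at 492 nm.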
# [2] = tested on: Human immunodeficiency virus 1; assay: Antiviral activity against HIV1 3B in CEM cells; format: functional, organism-based; settings: Human immunodeficiency virus 1, 3B, CCRF-CEM
# Method in brief: (§1)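 CEM cells at 4.5 × 10⁵ cells/mL were infected with 100 CCID₅₀/mL of HIV-1 or HIV-2. Giant-cell formation was scored microscopically. EC₅₀ was the concentration preventing syncytium formation by 50%.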
# [3] = tested on: HepG2; assay: Cytotoxicity against HepG2 2.2.15 cells; format: functional; settings: Homo sapiens
# Method in brief: (§2)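 HepG2 2.2.15 cells, which produce HBV constitutively, were seeded at 5 × 10³ per well. Drug-containing medium was replaced every other day for 9 days. Virions in the supernatant were captured on anti-HBsAg plates, and their DNA was quantified by PCR against an HBV standard curve and normalized to untreated cells. For cell growth, monolayers were ethanol-fixed and stained with bisbenzimide H33342, and fluorescence was compared with untreated cells. SI = CC₅₀/EC₅₀.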
# [4] = tested on: Human immunodeficiency virus 2; assay: Antiviral activity against HIV2 ROD in MT4 cells; format: functional, organism-based; settings: Human immunodeficiency virus 2, ROD
# Method in brief: (§3)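 MT-4 cells at 4.5 × 10⁵ cells/mL were infected with 100 CCID₅₀/mL of HIV-1 or HIV-2. Viable cells were then counted after trypan blue staining, and EC₅₀ was derived from these viable-cell counts.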
# [5] = tested on: Hepatitis B virus; assay: Antiviral activity against HBV in HepG2 2.2.15 cells; format: functional, organism-based; method in brief: as §2
# [6] = tested on: Human immunodeficiency virus 2; assay: Antiviral activity against HIV2 ROD in CEM cells; format: functional, organism-based; settings: Human immunodeficiency virus 2, ROD, CCRF-CEM; method in brief: as §1
# [7] = tested on: Cynomolgus monkey; assay: Metabolic stability in cynomolgus monkey liver S9 fraction; format: ADME, Macaca fascicularis
# Method in brief: (§4)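 Pooled cynomolgus S9 (liver or intestinal segments), test compound 10 µM final, 37 °C, DMSO <1% final; reaction started with NADPH 2.5 mM final. Aliquots taken at 0 (preincubation), 10, 20, 30 and 60 min, quenched with cold acetonitrile, centrifuged; supernatant parent measured by LC/MS/MS. Stability given as % remaining from pre- vs postincubation peak areas.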
# [8] = tested on: Human immunodeficiency virus 1; assay: Antiviral activity against HIV1 3B in MT4 cells; format: functional, organism-based; settings: Human immunodeficiency virus 1, 3B; method in brief: as §3
# [9] = tested on: Cynomolgus monkey; assay: Metabolic stability in cynomolgus monkey intestine S9 fraction; format: ADME, Macaca fascicularis; method in brief: as §4
# [10] = tested on: CEM cells (Homo sapiens); assay: Cytotoxicity against CEM cells
Compound,CC50 [1] [nM],EC50 [2] [nM],CC50 [3] [nM],EC50 [4] [nM],EC50 [5] [nM],EC50 [6] [nM],Stability [7] [%],EC50 [8] [nM],Stability [9] [%],CC50 [10] [nM]
CCOC(=O)c1cccc(OP(=O)(N[C@@H](C)C(=O)OC)OC[C@H]2C=C[C@@H](n3cnc4c(N)ncnc43)C2)c1 (stereo partly specified),4390,65,> 2000,33,4,80,19,53,42,8390
COC(=O)[C@H](Cc1ccc(OC(C)(C)C)cc1)NP(=O)(OC[C@H]1C=C[C@@H](n2cnc3c(N)ncnc32)C1)Oc1ccccc1 (stereo partly specified),19800,3000,> 2000,130,26,5500,,110,,79700
COC(=O)C[C@H](NP(=O)(OC[C@H]1C=C[C@@H](n2cnc3c(N)ncnc32)C1)Oc1ccccc1)C(=O)OC (stereo partly specified),> 16000,1100,> 2000,260,50,3500,4,320,8,> 50000
COC(=O)[C@@H](CC(C)C)NP(=O)(OC[C@H]1C=C[C@@H](n2cnc3c(N)ncnc32)C1)Oc1ccccc1 (stereo partly specified),< 16000,1600,> 2000,930,130,3500,,< 1000,,88500
COC(=O)[C@H](Cc1ccccc1)NP(=O)(OC[C@H]1C=C[C@@H](n2cnc3c(N)ncnc32)C1)Oc1ccccc1 (stereo partly specified),16000,,9000,,4.5,,,100,,
COC(=O)[C@H](C)NP(=O)(OC[C@H]1C=C[C@@H](n2cnc3c(N)ncnc32)C1)Oc1ccc(Cl)c(Cl)c1 (stereo partly specified),> 4000,90,> 2000,76,5,110,,77,,13000
COC(=O)c1ccc(OP(=O)(N[C@@H](C)C(=O)OC)OC[C@H]2C=C[C@@H](n3cnc4c(N)ncnc43)C2)cc1 (stereo partly specified),> 4000,130,> 2000,56,4,130,7,120,48,12900
COC(=O)[C@H](C)NP(=O)(OC[C@H]1C=C[C@@H](N2C=NC3C(N)=NC=NC32)C1)Oc1ccc(C(F)(F)F)cc1 (stereo partly specified),5870,60,720,46,< 3.2,60,,35,,6400
C[C@H](NP(=O)(OC[C@H]1C=C[C@@H](n2cnc3c(N)ncnc32)C1)Oc1ccccc1)C(=O)OCc1ccccc1 (stereo partly specified),255000,,5000,,7.5,,0,9,0,
C[C@H](NP(=O)(OC[C@H]1C=C[C@@H](n2cnc3c(N)ncnc32)C1)Oc1ccccc1)C(=O)OCC(C)(C)C (stereo partly specified),> 10000,67,13000,30,3,83,0,43,57,19500
COC(=O)[C@H](C)NP(=O)(OC[C@H]1C=C[C@@H](n2cnc3c(N)ncnc32)C1)Oc1ccc([N+](=O)[O-])cc1 (stereo partly specified),10000,100,> 2000,170,7,100,,120,,17400
CCOC(=O)c1ccccc1OP(=O)(N[C@@H](C)C(=O)OC)OC[C@H]1C=C[C@@H](n2cnc3c(N)ncnc32)C1 (stereo partly specified),< 4000,53,12000,,4,57,25,< 260,80,4170
COC(=O)[C@H](C)NP(=O)(OC[C@@H]1C=C[C@H](n2cnc3c(N)ncnc32)C1)Oc1ccccc1 (stereo partly specified),3700,,5400,,4000,,,300,,
C[C@H](NP(=O)(OC[C@H]1C=C[C@@H](n2cnc3c(N)ncnc32)C1)Oc1ccccc1)C(=O)OC(C)(C)C (stereo partly specified),< 25000,2930,170000,3080,250,3670,1,< 260,96,130000
COC(=O)[C@H](NP(=O)(OC[C@H]1C=C[C@@H](n2cnc3c(N)ncnc32)C1)Oc1ccccc1)C(C)C (stereo partly specified),> 16000,7500,> 200000,14200,600,10000,,2300,,230000
Nc1ncnc2c1ncn2[C@@H]1CC[C@H](CO)C1,> 10000,,> 200000,,61000,,,> 10000,,
COC(=O)[C@@H](Cc1c[nH]c2ccccc12)NP(=O)(OC[C@H]1C=C[C@@H](n2cnc3c(N)ncnc32)C1)Oc1ccccc1 (stereo partly specified),> 40000,20000,> 2000,21900,200,25000,,13300,,93400
COC(=O)[C@@H](Cc1ccccc1)NP(=O)(OC[C@H]1C=C[C@@H](n2cnc3c(N)ncnc32)C1)Oc1ccccc1 (stereo partly specified),> 40000,9000,200000,5930,700,8670,,2800,,108000
COC(=O)[C@H](C)NP(=O)(OC[C@H]1CC[C@@H](n2cnc3c(N)ncnc32)C1)Oc1ccccc1 (stereo partly specified),> 12500,,> 2000,,600,,,1800,,
Nc1ncnc2c1ncn2[C@H]1C=C[C@@H](CO)C1,> 500000,,> 200000,,52000,,,15000,,
COC(=O)[C@H](C)NP(=O)(OC[C@H]1C=C[C@@H](n2cnc3c(N)ncnc32)C1)Oc1cccc(C(F)(F)F)c1 (stereo partly specified),,,,,,,45,,92,
COC(=O)[C@@H](CCSC)NP(=O)(OC[C@H]1C=C[C@@H](n2cnc3c(N)ncnc32)C1)Oc1ccccc1 (stereo partly specified),> 25000,7670,> 2000,3480,220,7870,,2500,,211000
COC(=O)C[C@@H](NP(=O)(OC[C@H]1C=C[C@@H](n2cnc3c(N)ncnc32)C1)Oc1ccccc1)C(=O)OC (stereo partly specified),> 10000,5000,> 2000,3710,20,15000,,2100,,≥ 250000
COC(=O)[C@H]1CCCN1P(=O)(OC[C@H]1C=C[C@@H](n2cnc3c(N)ncnc32)C1)Oc1ccccc1 (stereo partly specified),227000,110000,> 2000,105000,> 2000,105000,,117000,,≥ 250000
COC(=O)[C@@H]1CCCN1P(=O)(OC[C@H]1C=C[C@@H](n2cnc3c(N)ncnc32)C1)Oc1ccccc1 (stereo partly specified),> 10000,3500,> 2000,21000,510,7500,,5280,,92100
COC(=O)[C@@H](C)NP(=O)(OC[C@H]1C=C[C@@H](n2cnc3c(N)ncnc32)C1)Oc1ccccc1 (stereo partly specified),> 100000,,> 200000,,26.5,,41,2050,94,
CCOC(=O)[C@H](C)NP(=O)(OC[C@H]1C=C[C@@H](n2cnc3c(N)ncnc32)C1)Oc1ccccc1 (stereo partly specified),> 25000,,22000,,20,,15,17,39,
COC(=O)[C@H](C)NP(=O)(OC[C@H]1C=C[C@@H](n2cnc3c(N)ncnc32)C1)Oc1ccc(Cl)cc1 (stereo partly specified),2000,15,> 2000,18,3,47,,9,,3110
Nc1ncnc2c1ncn2[C@H]1CC[C@@H](CO)C1,> 125000,,> 200000,,33000,,,50000,,
Nc1ncnc2c1ncn2[C@@H]1C=C[C@H](CO)C1,> 100000,,> 200000,,980,,,80000,,

# — ChEMBL document CHEMBL1138881, “Application of phosphoramidate ProTide technology significantly improves antiviral potency of carbocyclic adenosine derivatives” (J Med Chem, 2006)
